Results from paper PMC2828537 (Pflugers Archiv : European journal of physiology, 2009).
Structures can show the parent of a compound that is named as a salt. Marks after values point to notes of the source that are not given here.

Legend:
[1] = target: T1, human TRPA1 endogenously expressed in WI-38 fibroblasts (Homo sapiens, UniProt O75762); experiment: Fluo4 [Ca2+]i assay in WI-38 fibroblasts; format: cell-based; conditions: for effect of antagonist on response to AITC / effect of antagonist preincubation on response to FFA: antagonist 20 µM; for effect of antagonist on response to AITC: AITC 33 µM; for effect of antagonist preincubation on response to FFA: FFA 33 µM; for agonist effect on Fluo4 fluorescence ([Ca2+]i) in WI-38 cells: 300 µM; for antagonist effect on the response induced by FFA or AITC: 100 µM added 2 min before the agonist, data not shown
T1 sequence (O75762 whole entry): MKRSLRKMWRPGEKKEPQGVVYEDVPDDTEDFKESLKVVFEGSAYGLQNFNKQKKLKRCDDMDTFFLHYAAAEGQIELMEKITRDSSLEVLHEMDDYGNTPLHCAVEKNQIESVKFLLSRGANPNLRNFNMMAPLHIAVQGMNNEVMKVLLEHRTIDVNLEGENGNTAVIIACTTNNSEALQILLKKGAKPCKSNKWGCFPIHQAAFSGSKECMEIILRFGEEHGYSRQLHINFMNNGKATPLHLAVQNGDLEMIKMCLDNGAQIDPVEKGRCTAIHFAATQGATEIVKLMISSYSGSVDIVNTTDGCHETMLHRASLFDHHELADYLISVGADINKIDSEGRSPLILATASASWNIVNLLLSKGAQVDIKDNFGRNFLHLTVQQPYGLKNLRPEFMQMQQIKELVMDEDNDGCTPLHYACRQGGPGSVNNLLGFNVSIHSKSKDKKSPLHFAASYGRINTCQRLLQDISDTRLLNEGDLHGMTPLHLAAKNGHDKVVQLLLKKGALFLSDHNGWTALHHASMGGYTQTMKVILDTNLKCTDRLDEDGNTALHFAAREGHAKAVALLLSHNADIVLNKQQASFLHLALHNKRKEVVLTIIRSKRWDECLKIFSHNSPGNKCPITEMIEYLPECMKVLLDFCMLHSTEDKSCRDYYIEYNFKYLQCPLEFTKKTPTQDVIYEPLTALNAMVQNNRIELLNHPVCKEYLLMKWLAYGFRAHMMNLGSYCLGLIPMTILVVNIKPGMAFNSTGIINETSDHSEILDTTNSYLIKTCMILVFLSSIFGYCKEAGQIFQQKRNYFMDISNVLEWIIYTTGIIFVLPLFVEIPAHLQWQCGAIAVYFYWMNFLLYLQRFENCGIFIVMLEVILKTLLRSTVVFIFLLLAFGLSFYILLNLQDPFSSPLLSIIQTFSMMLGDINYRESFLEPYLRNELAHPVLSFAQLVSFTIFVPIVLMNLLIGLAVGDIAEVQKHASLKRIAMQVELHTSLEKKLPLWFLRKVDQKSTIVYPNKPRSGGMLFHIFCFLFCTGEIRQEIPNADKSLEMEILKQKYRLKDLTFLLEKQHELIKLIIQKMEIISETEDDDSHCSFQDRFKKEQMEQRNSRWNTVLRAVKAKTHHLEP

rat TRPA1 = rat TRPA1 (Rattus norvegicus, UniProt Q6RI86); experiment: Two-electrode voltage clamp of Xenopus oocytes expressing rat TRPA1; format: cell-based; conditions: for effect on current in TRPA1-expressing oocytes: 300 µM; for current evoked by agonist alone, % of that evoked by 30 µM FFA: 3 µM agonist alone; for interaction with AITC, CA, or cold on channel activation: 30 µM fenamate with 3 µM AITC or CA, or 14°C; for EC50: nominally Ca2+-free bath
Chain of rat TRPA1 (Q6RI86 whole entry): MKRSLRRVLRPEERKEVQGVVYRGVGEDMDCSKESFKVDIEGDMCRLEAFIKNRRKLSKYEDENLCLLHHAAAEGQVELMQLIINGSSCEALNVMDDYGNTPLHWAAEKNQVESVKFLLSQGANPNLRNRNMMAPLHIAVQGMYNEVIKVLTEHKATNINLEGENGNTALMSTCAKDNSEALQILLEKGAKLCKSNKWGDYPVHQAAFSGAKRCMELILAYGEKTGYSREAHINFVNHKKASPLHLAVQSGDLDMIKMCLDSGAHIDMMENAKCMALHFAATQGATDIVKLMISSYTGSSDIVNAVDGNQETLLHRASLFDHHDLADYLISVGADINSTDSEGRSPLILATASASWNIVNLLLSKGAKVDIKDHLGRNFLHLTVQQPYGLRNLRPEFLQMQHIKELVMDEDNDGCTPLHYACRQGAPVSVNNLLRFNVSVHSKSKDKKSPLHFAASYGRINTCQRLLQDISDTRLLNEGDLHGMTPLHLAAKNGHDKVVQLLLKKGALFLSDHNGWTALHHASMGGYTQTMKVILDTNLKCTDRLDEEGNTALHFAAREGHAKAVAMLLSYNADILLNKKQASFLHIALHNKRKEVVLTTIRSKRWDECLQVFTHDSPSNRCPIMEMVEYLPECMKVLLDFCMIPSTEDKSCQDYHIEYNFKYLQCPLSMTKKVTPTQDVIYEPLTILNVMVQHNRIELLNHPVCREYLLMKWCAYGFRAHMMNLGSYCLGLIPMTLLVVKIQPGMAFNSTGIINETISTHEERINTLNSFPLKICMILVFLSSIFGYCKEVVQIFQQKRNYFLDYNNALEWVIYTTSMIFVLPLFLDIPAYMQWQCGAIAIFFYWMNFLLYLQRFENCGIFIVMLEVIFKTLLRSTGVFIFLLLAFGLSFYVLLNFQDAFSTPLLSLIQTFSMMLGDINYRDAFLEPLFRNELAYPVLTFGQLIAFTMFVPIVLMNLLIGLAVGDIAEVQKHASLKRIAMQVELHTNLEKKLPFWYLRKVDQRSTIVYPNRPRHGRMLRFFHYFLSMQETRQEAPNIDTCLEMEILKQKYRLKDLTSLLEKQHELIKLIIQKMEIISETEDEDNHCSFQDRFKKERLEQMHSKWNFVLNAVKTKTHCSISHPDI

HEK293 cells = experiment: Fluo4 [Ca2+]i assay in parental HEK293 cells; format: cell-based; conditions: 300 µM
Outline: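 Wild-type HEK293 cells in DMEM (4.5 mg/ml glucose, 10% heat-inactivated FBS, penicillin/streptomycin), plated on polyornithine-treated wells for 14–18 hrs. Loaded with Fluo4-AM (2 µM, 60 min, 37°C) in ECS with 2 mM probenecid, then washed. Test compound was given robotically at 300 µM final. Fluorescence was read on a plate reader at ex 494/em 525 nm, 0.67 Hz, 20–25°C.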

human TRPA1 = human TRPA1 (Homo sapiens, UniProt O75762); experiment: Fluo4 [Ca2+]i assay in HEK-A1 cells; format: cell-based; conditions: for nH (Hill coefficient): HEK-A1 cells
Chain of human TRPA1 (O75762 whole entry): as the sequence (O75762 whole entry) above

[2] = target: human TRPA1 Cys621Ser, Cys641Ser and Cys665Ser triple mutant (Homo sapiens, UniProt O75762, C621S/C641S/C665S); experiment: Currents of human TRPA1 triple cysteine mutant; format: cell-based; conditions: HH, unpublished results
Chain of human TRPA1 Cys621Ser, Cys641Ser and Cys665Ser triple mutant (O75762 whole entry C621S/C641S/C665S): as the sequence (O75762 whole entry) above, with C621S, C641S, C665S counted along it

[3] = tested on: TRPA1 channels heterologously expressed in mammalian cells and Xenopus oocytes; conditions: read-out: EC50 reported in the literature; as low as; cited from earlier work
[4] = target: T1, human TRPA1 endogenously expressed in WI-38 fibroblasts; experiment: Whole-cell recordings of WI-38 cells; format: cell-based; conditions: ruthenium red 30 µM in the bath
Outline: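 WI-38 cells grown in MEM with 10% heat-inactivated FBS and penicillin/streptomycin at 37°C, 5% CO₂. Cells were detached with 0.05% trypsin plus 0.53 mM EDTA in Ca²⁺/Mg²⁺-free HBSS for 5–10 min, held at 37°C, then settled on polyornithine-coated coverslips for 3–5 min before perfusion. Whole-cell voltage clamp was sampled at 5 kHz, with 100 ms ramps from −100 to +100 mV (holding −60 mV) applied every 0.5 s.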

Compound | effect on current in TRPA1-expressing oocytes (rat TRPA1) | EC50 [1] [µM] | agonist effect on Fluo4 fluorescence ([Ca2+]i) in WI-38 cells [1] | nH (Hill coefficient) ([1]; WI-38 cells) | effect on Fluo4 fluorescence in HEK293 cells (HEK293 cells) | also measured
CC(C)c1ccc(NC(=O)Cn2cnc3c2c(=O)n(C)c(=O)n3C)cc1 [HC-030031] |  |  |  |  |  | effect of antagonist on response to AITC [1]: blocked; effect of antagonist preincubation on response to FFA [1]: inhibited
CC(C(=O)O)c1ccc(-c2ccccc2)c(F)c1 (racemic) [flurbiprofen, (±)-flurbiprofen] | caused current increases | 342 ± 6 | increased the Fluo4 fluorescence | 1.5 ± 0.1 | little effect | EC50 (human TRPA1): 310 ± 66 µM; nH (Hill coefficient) (human TRPA1): 2.0 ± 0.3
CC1CCC(C(C)C)C(O)C1 (stereo not drawn) [menthol] |  |  |  |  |  | concentration-response curve in triple cysteine mutant [2]: right-shifted
O=C(c1ccccc1)c1ccc2n1CCC2C(=O)O (stereo not drawn) [ketorolac, ketorolac tromethamine salt] | did not have an effect |  | fail to activate |  |  | antagonist effect on the response induced by FFA or AITC [1]: do not act as antagonists
C=CCN=C=S [AITC, allyl isothiocyanate] |  |  | rapid fluorescence increase | 1.0 ± 0.1 |  | current evoked by agonist alone, % of that evoked by 30 µM FFA (rat TRPA1; +100 mV): 45 ± 14%; current evoked by agonist alone, % of that evoked by 30 µM FFA (rat TRPA1; −100 mV): 51 ± 10%; nH (Hill coefficient) (human TRPA1): 0.8 ± 0.1; EC50 [3]: 5 µM
O=C/C=C/c1ccccc1 [CA, cinnamaldehyde] |  | 400 ± 41 | rapid fluorescence increase | 0.9 ± 0.1 |  | current evoked by agonist alone, % of that evoked by 30 µM FFA (rat TRPA1; +100 mV): 44 ± 16%; current evoked by agonist alone, % of that evoked by 30 µM FFA (rat TRPA1; −100 mV): 45 ± 8%; EC50 [3]: 6.5 µM
N.N.N.N.N.N.N.N.N.N.N.N.N.N.[Cl-].[Cl-].[Cl-].[Cl-].[Cl-].[Cl-].[O-2].[O-2].[Ru+3].[Ru+3].[Ru+4] [ruthenium red] |  |  |  |  |  | effect of antagonist on response to AITC [1]: blocked; IC50 ([1]; read-out: IC50 for inhibition of the response to FFA, curve not shown): 2.1 µM; effect on FFA-induced whole-cell currents [4]: completely abolished
NCCOB(c1ccccc1)c1ccccc1 [2APB, 2-aminoethoxydiphenyl borate] |  |  |  |  |  | concentration-response curve in triple cysteine mutant [2]: right-shifted
O=C(O)Cc1ccccc1Nc1c(Cl)cccc1Cl [diclofenac, Diclofenac sodium salt] | caused current increases |  | increased the Fluo4 fluorescence | 1.3 ± 0.2 | little effect | 
Cc1cccc(Nc2ccccc2C(=O)O)c1C [MFA, mefenamic acid] |  |  | increased the Fluo4 fluorescence | 1.5 ± 0.2 | little effect | interaction with AITC, CA, or cold on channel activation (rat TRPA1): positive synergistic effects
C=CC=O [acrolein] |  |  | rapid fluorescence increase | 1.0 ± 0.1 |  | EC50 [3]: 0.8 µM
CC(=C\c1ccc(Cl)cc1)/C(C)=N/O [AP-18] |  |  |  |  |  | effect of antagonist on response to AITC [1]: blocked; effect of antagonist preincubation on response to FFA [1]: inhibited

Continued, in another order:

effect on current in TRPA1-expressing oocytes (rat TRPA1) | EC50 [1] [µM] | agonist effect on Fluo4 fluorescence ([Ca2+]i) in WI-38 cells [1] | nH (Hill coefficient) ([1]; WI-38 cells) | Compound | effect on Fluo4 fluorescence in HEK293 cells (HEK293 cells) | also measured
very weak activator | > 500 | increased the Fluo4 fluorescence |  | CC(C(=O)O)c1cccc(C(=O)c2ccccc2)c1 (stereo not drawn) [ketoprofen, Ketoprofen] | little effect | 
caused current increases | 470 ± 54 | increased the Fluo4 fluorescence |  | COc1ccc2c(c1)c(CC(=O)O)c(C)n2C(=O)c1ccc(Cl)cc1 [indomethacin] | little effect | nH (Hill coefficient), fixed to make the fit ([1]; WI-38 cells, nH was fixed to 1.5): 1.5 ^b
 |  | did not act as agonists |  | CC(=O)Oc1ccccc1C(=O)O [acetylsalicylic acid, Acetylsalicylic acid] |  | 
 |  | did not act as agonists |  | CC(C)Cc1ccc([C@H](C)C(=O)O)cc1 [ibuprofen, (S)-(+)-ibuprofen] |  | 
did not have an effect |  | fail to activate |  | COc1ccc2cc([C@H](C)C(=O)O)ccc2c1 [naproxen, (S)-naproxen] |  | antagonist effect on the response induced by FFA or AITC [1]: do not act as antagonists
 | 157 ± 8 | rapid fluorescence increase | 1.1 ± 0.1 | COC(=O)C1=C(C)NC(C)=C(C(=O)OC)C1c1ccccc1[N+](=O)[O-] [nifedipine] |  | EC50 (human TRPA1): 140 ± 23 µM; nH (Hill coefficient) (human TRPA1): 1.0 ± 0.1; EC50 [3]: 0.4 µM
 | 28 ± 3 | increased the Fluo4 fluorescence | 1.4 ± 0.2 | O=C(O)c1cccnc1Nc1cccc(C(F)(F)F)c1 [NFA, niflumic acid] | little effect | threshold of activation (rat TRPA1): 10 to 30 µM; interaction with AITC, CA, or cold on channel activation (rat TRPA1): positive synergistic effects; Hill co-efficient at +100 mV (rat TRPA1; +100 mV): 2.6 ± 0.3; EC50 (rat TRPA1; EC50 for current activation at +100 mV, +100 mV): 240 ± 12 µM; EC50 (rat TRPA1; EC50 for current activation at −100 mV, −100 mV): 540 ± 27 µM; Hill co-efficient at −100 mV (rat TRPA1; −100 mV): 2.1 ± 0.2
